# From the RNAGym collection of RNA variant scans (doi:10.1126/science.aae0568)
# Fewer inactive variants are shown than the library holds.
# B1: tRNA (parent)
# chain: GUUCCGUUGGCGUAAUGGUAACGCGUCUCCCUCCUAAGGAGAAGACUGCGGGUUCGAGUCCCGUACGGAACG
# Variants of: B1
# Experiment: yeast fitness relative to wild type (ratio to wild type); higher = fitter; tRNA-Arg(CCU), competitive growth, 37 C, YPD
# Procedure, shortened: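 The tRNA-Arg(CCU) gene variants were made by chemical synthesis with a 3% per-site mutation rate at 69 sites and inserted at the native genomic locus of Saccharomyces cerevisiae. After pooling, the strains were competed in YPD at 37°C for 24 hours in six parallel replicates. Gene amplicons from the start population and each end population were read by 100-nucleotide paired-end sequencing, and Darwinian fitness relative to wild type was taken from genotype frequency changes. Genotypes needed ≥ 100 starting reads, and estimates < 0.5 were set to 0.5.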
row,Variant,yeast fitness
1,C22A G50C A65G,≤ 0.5
2,A21C C22G A69C,≤ 0.5
3,A20U C33A,0.653
4,A20U C33U,0.675
5,A21C U28A G68A,≤ 0.5
6,A21G U32C C34A C55A A69C,≤ 0.5
7,A21G U32C U59G C61U C66U A70C,0.572
8,A21G U26C G48C,0.615
9,C22A C24G A65U A69C,≤ 0.5
10,A21G U47G,0.525
11,C22A C27G G41A C62A,0.655
12,A21U C29G C49G,0.519
13,A21U U35C G51C,≤ 0.5
14,A21C U53G,0.567
15,A20U U47G G52C,≤ 0.5
16,A21U G48C C55A C66U,≤ 0.5
17,A21G A40G C49G U59G G67C,≤ 0.5
18,A21U U54C,0.703
19,C22A C30U C31G C61U A69C,≤ 0.5
20,A21G C30A U32G G67A A69C,≤ 0.5
21,A21U G48C C55A C66G G67C,0.526
22,A20U U59G,0.728
23,A20U U59A,0.847
24,A21U A43G,0.752

row,Variant,yeast fitness
1,A21U G48C,0.586
2,A21C A69C,0.809
3,A21G A45C U59C A69G,0.539
4,A21U C22G C66U,0.568
5,A21U C22U A43G,≤ 0.5
6,A21G C30U G67A,0.633
7,C22A C27G G38C A43C C66U A69G,≤ 0.5
8,A21C C33U C55A,0.533
9,A21G U35G A57C G67C,≤ 0.5
10,A21U C27G C33U C34A G51C A57C,≤ 0.5
11,A21G C27G C33G,≤ 0.5
12,C22A C49U C55A,0.656
13,C22A C60A,0.659
14,A20U G23A G63A A70U,≤ 0.5
15,C22A C24G U53A,≤ 0.5
16,A21C A36U G48A,≤ 0.5
17,A21G C27U C30G U32G C46G G48A C60A,0.561
18,A21U C34G G56A,≤ 0.5
19,A21C G39A A65C,≤ 0.5
20,C22A C27U,0.976
21,A21C U26G,0.642
22,A21G C34G A40G,0.572
23,A21G C31G C66A,0.505
24,A21G C30G A36G C46G A57U,0.551

row,Variant,yeast fitness
1,A21G C49U,0.994
2,A21U C30A,0.757
3,C22G A36C U47A,0.552
4,A21G G23A C27U C66U,0.533
5,A21U C24G U28A U59A,≤ 0.5
6,A21U C30G C31U G48C,0.753
7,A21G C66U,0.858
8,A21C U47A C60U G67C,≤ 0.5
9,A21U G50C C61G A70U,≤ 0.5
10,A21G C62U,0.924
11,A20U G39A A45C A57C G68C,≤ 0.5
12,A21G A42U G67A,0.54
13,A21U C34G A42U C61U,≤ 0.5
14,A21C C27U A57G C62U,0.507
15,A21U C22U G48C A65G C66U,≤ 0.5
16,A21C C27A,0.545
17,A21U C27G C33U C34A C66U,≤ 0.5
18,A21G U32A C66U,0.512
19,A20U C34U A42U,≤ 0.5
20,C22A U26A A36U G56C C60G,≤ 0.5
21,A21G C29U A36U A43U C62A,0.559
22,A21G C33U C49A,0.502
23,A21C G25C,0.896
24,A21C U32C C60G,≤ 0.5

row,Variant,yeast fitness
1,C22A U26A C66U,0.582
2,A21C C34U A36U G38C C49U,≤ 0.5
3,A20U U35C,0.949
4,A20U C34A C66A,≤ 0.5
5,A21C A45G,0.918
6,C22A A40G C60G A70G,≤ 0.5
7,A21U A40C,0.727
8,A21G G23A C66G,≤ 0.5
9,A21C G25C U26G G50U G56A U59A A70C,0.541
10,A21G A37C A57C G58A,≤ 0.5
11,A21U C46G U47C G56A C60A,≤ 0.5
12,A21U U28G G56A,≤ 0.5
13,A21G C27U A69U,0.772
14,A21C A42G,0.751
15,A21U C55G,0.527
16,A21G U47C C49U,0.773
17,C22A C24A,0.54
18,A21U C49U U54A,≤ 0.5
19,C22A U26A,0.949
20,C22A C30U C31G A57C A65C A70C,≤ 0.5
21,A21G A43U C49U U53C C61G,≤ 0.5
22,C22A C31G G41C G63C A70U,≤ 0.5
23,A20U U54C,0.758
24,A20U C33A C66A,≤ 0.5

row,Variant,yeast fitness
1,A21U C61A G67A,≤ 0.5
2,C22A C24G A36C,≤ 0.5
3,C22G A37G A45C G51U,≤ 0.5
4,C22A C24G G56C,0.786
5,A21U C29U G48A U54C,≤ 0.5
6,A21G U28G C62G,≤ 0.5
7,C22A C33G A43C C49U U64C,≤ 0.5
8,A21G A37G C60G,≤ 0.5
9,A21G A43U G58C C60A C66U,≤ 0.5
10,A21U C22G U59C,≤ 0.5
11,C22A C49U G51C,≤ 0.5
12,A21G C61G C62U,≤ 0.5
13,A21C C46G C49G G56A,0.528
14,A21G C49U U59G,0.619
15,A21U U28A A40U C55A A70G,≤ 0.5
16,A21U C34A U54A C62A A70G,≤ 0.5
17,C22A G68A,0.869
18,C22A G68U,0.825
19,C22A G68C,0.822
20,A21C G41A G48C G51C G52C,≤ 0.5
21,A20U C60U A69U,0.672
22,A21C C34G G48C,≤ 0.5
23,A21G C27G A42U,≤ 0.5
24,A21U C22U A42C A43U G44C A65C,0.663

row,Variant,yeast fitness
1,A21U C31U A57U,≤ 0.5
2,C22A C29U C55U,0.579
3,A21G C31U C49U,0.97
4,A21G C33G C34G,0.547
5,A21U C34A G56C G63A U64C G67C,≤ 0.5
6,A21G A40G C55A,0.535
7,A20U G44U A57U G58A C66G,0.518
8,A21C C33G C34G U54A,≤ 0.5
9,A21C A42U A45U,0.646
10,C22A C24G U32C C34U,≤ 0.5
11,A20U G63A,0.932
12,A20U U26A,0.754
13,A21U A42C U47G G63A A69U,≤ 0.5
14,A21U A65U,0.793
15,A21G G23A A40C G52A,≤ 0.5
16,C22G A43G C55U U64G,≤ 0.5
17,A21U A42G C62A,≤ 0.5
18,A21C C34U U64A,≤ 0.5
19,A21C C34U A65G,0.532
20,A21C U28C,0.852
21,A21C A65C G67U,≤ 0.5
22,C22A C24G A36G G39C G56A,≤ 0.5
23,A21C C24U U26A G38C C46G C62U A65C,≤ 0.5
24,A21G C29U A37U G63C,≤ 0.5

row,Variant,yeast fitness
1,A21G U35C C66A,≤ 0.5
2,C22A C29U C62G,≤ 0.5
3,A21C C27G C29A A65C,≤ 0.5
4,A21C A43U G50A G52U A69C,0.554
5,A21U G68U,0.752
6,A21U A37U C60G,0.608
7,A21U A42U G44C C60G C62G,≤ 0.5
8,A21G C55G,0.671
9,A21G C55A,0.641
10,C22A G25A U64A,0.629
11,A20U G44C A45G,0.596
12,A21U A37U A40U G50C,≤ 0.5
13,A21U C22A G50C,0.575
14,A20U C61U,0.836
15,C22A G63C A65C,≤ 0.5
16,C22A G41A C46U C66U,0.716
17,A21C C29G,0.622
18,A20U U26C C62G,≤ 0.5
19,C22A C24U G58C C62G,≤ 0.5
20,C22A G25A A69C,0.784
21,A21C A43G G48C,≤ 0.5
22,A21U C29U C31U U54C A70G,≤ 0.5
23,C22A A36G,0.8
